The subject of one assay is Rattus norvegicus. The experiment in a line: Tested for in vivo antisecretory potency for inhibiting VIP-induced (30 micro g/kg/h) secretion in isolated jejunum in anesthetized rats.(95% CL). The note with it: read-out: ID50 (the source's name). The format is functional. The method, boiled down: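 Rats anesthetized, saphenous vein cannulated. Isolated jejunal loop instilled with 2000 μL fluid. At the end the loop is excised, measured and weighed before and after emptying. Net water flux (μL/cm/30 min) = (F-E)2000/L; negative means absorption. 6-8 animals per dose.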

For assay [1], the target named is Neuropeptide Y receptor type 1 (Homo sapiens, UniProt P25929). Description: Affinity against Neuropeptide Y receptor Y1 in SK-N-MC cell line. It counts as cell-based.
Sequence of Neuropeptide Y receptor type 1 (P25929 whole entry): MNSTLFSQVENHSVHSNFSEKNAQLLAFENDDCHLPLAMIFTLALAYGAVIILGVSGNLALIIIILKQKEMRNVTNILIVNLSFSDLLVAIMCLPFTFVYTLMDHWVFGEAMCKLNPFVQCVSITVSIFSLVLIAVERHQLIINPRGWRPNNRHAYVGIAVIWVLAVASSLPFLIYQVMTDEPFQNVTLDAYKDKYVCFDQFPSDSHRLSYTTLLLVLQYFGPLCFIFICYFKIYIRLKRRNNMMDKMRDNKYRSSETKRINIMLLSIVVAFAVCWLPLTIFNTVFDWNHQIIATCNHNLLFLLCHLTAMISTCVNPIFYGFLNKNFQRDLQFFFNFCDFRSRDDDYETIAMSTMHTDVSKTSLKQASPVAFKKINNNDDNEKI
Assay [2] has as its target T1, Neuropeptide Y receptor type 2 (Homo sapiens, UniProt P49146).
T1 sequence (P49146 whole entry): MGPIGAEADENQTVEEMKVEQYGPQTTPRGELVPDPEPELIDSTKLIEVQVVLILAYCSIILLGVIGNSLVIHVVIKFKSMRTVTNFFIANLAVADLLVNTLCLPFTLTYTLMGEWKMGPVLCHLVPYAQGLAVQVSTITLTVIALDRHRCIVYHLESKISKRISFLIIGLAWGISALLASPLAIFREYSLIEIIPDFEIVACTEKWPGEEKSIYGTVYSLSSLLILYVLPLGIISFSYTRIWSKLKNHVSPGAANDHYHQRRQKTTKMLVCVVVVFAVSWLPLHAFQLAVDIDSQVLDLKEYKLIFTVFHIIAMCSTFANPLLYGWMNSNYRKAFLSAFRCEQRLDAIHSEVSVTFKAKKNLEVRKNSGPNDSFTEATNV
Description: Affinity against Neuropeptide Y receptor Y2 in SK-N-BE2 cell line.

In assay [3] the target is T2, Neuropeptide Y receptor type 2 (Rattus norvegicus, UniProt Q9ERC0). The experiment in a line: Antisecretory potency, affinity for intestinal PYY of rat jejunum by using short circuit current (SCC) method. The format is tissue-based.
T2 sequence (Q9ERC0 whole entry): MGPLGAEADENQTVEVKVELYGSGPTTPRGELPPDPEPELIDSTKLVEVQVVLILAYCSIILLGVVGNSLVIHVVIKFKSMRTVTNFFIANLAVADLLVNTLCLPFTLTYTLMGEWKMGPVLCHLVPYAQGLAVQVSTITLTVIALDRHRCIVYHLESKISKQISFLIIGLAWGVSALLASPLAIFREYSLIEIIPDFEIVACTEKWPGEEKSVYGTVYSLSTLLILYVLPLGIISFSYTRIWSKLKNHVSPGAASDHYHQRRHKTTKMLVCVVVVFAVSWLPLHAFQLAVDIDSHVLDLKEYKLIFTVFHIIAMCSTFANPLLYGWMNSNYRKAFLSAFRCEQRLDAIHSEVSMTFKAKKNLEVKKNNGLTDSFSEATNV
The target in assay [4] is T2, Neuropeptide Y receptor type 2. The experiment in a line: Tested for the affinity for intestinal PYY from rat jejunum by using short circuit current (SCC) method.

*1 amine or outer side, *2 acyl side, *3 side chain or, on linkers, in order; H or OH if unused. Where a SMILES comes first, the peptide text is derived from it. Bridges are numbered along the chain shown (N, C = ends). Roman numbers before positions name the chains, in order. Side-chain parts run from the residue outwards. [ ]: non-standard residue; d: D form. X4 = NC(N)=NCCC[C@@H](CN([C@@H](Cc1c[nH]cn1)C(=O)[*:2])[*:1])N[*:3]; Dip = N[C@H](C(=O)O)C(c1ccccc1)c1ccccc1; 1Nal = N[C@@H](Cc1cccc2ccccc12)C(=O)O

Consider `CCCC[C@H](NC(=O)[C@H](CO)NC(=O)[C@H](C)NC(C)=O)C(=O)N[C@@H](CCCN=C(N)N)C(=O)N[C@@H](Cc1c[nH]cn1)C(=O)N[C@@H](Cc1ccc(O)cc1)C(=O)N[C@@H](CCCC)C(=O)N[C@@H](CC(N)=O)C(=O)N[C@@H](Cc1c[nH]c2ccccc12)C(=O)N[C@@H](CCC)C(=O)N[C@H](C(=O)N[C@@H](CCCN=C(N)N)C(=O)N[C@@H](CCC(N)=O)C(=O)N[C@@H](CCCN=C(N)N)C(=O)N[C@@H](Cc1ccc(O)cc1)C(N)=O)[C@@H](C)O`, for which the ED50 in the assay with Rattus norvegicus stood at 1.3e-05 µmol/kg.
Regarding `CC(=O)N[C@@H](C)C(=O)N[C@@H](CO)C(=O)N[C@@H](CC(C)C)C(=O)N[C@@H](CCCN=C(N)N)C(=O)N[C@@H](Cc1c[nH]cn1)C(=O)N[C@@H](Cc1ccc(O)cc1)C(=O)N[C@@H](CC(C)C)C(=O)N[C@@H](CC(N)=O)C(=O)N[C@@H](Cc1c[nH]c2ccccc12)C(=O)N[C@H](C(=O)N[C@H](C(=O)N[C@@H](CCCN=C(N)N)C(=O)N[C@@H](CCC(N)=O)C(=O)N[C@@H](CCCN=C(N)N)C(=O)N[C@@H](Cc1ccc(O)cc1)C(N)=O)[C@@H](C)O)C(C)C`, the IC50 (as a rule, the point on the concentration scale where inhibition reaches its midpoint) in assay [1] was determined as 250 nM; in assay [2], 0.98 nM; in assay [3] it was 0.6 nM. In addition, the ED50 in the assay with Rattus norvegicus worked out at 2.1e-06 µmol/kg.
Compound Ac-ASWRHYLNLVTRQRY-NH2 yielded an IC50 in assay [4] of 2.1 nM.
For `CC(=O)N[C@@H](C)C(=O)N[C@@H](CO)C(=O)N[C@@H](CSSC[C@H](NC(=O)[C@H](CO)NC(=O)[C@H](C)NC(C)=O)C(=O)N[C@@H](CCCNC(=N)N)C(=O)N[C@@H](Cc1cnc[nH]1)C(=O)N[C@@H](Cc1ccc(O)cc1)C(=O)N[C@@H](CC(C)C)C(=O)N[C@@H](CC(N)=O)C(=O)N[C@@H](CC(C)C)C(=O)N[C@H](C(=O)N[C@H](C(=O)N[C@@H](CCCNC(=N)N)C(=O)N[C@@H](CCC(N)=O)C(=O)N[C@@H](CCCNC(=N)N)C(=O)N[C@@H](Cc1ccc(O)cc1)C(N)=O)[C@@H](C)O)C(C)C)C(=O)N[C@@H](CCCNC(=N)N)C(=O)N[C@@H](Cc1cnc[nH]1)C(=O)N[C@@H](Cc1ccc(O)cc1)C(=O)N[C@@H](CC(C)C)C(=O)N[C@@H](CC(N)=O)C(=O)N[C@@H](CC(C)C)C(=O)N[C@H](C(=O)N[C@H](C(=O)N[C@@H](CCCNC(=N)N)C(=O)N[C@@H](CCC(N)=O)C(=O)N[C@@H](CCCNC(=N)N)C(=O)N[C@@H](Cc1ccc(O)cc1)C(N)=O)[C@@H](C)O)C(C)C` (I: Ac-ASCRHYLNLVTRQRY-NH2 / II: Ac-ASCRHYLNLVTRQRY-NH2; disulfide I:3-II:3) [listing 1 of 2 here], the ED50 in the assay on Rattus norvegicus worked out at 0.000365 µmol/kg.
As to `CC(=O)N[C@@H](C)C(=O)N[C@@H](CO)C(=O)N[C@@H](CC(C)C)C(=O)N[C@@H](CCCN=C(N)N)CN[C@@H](Cc1c[nH]cn1)C(=O)N[C@@H](Cc1ccc(O)cc1)C(=O)N[C@@H](CC(C)C)C(=O)N[C@@H](CC(N)=O)C(=O)N[C@@H](CC(C)C)C(=O)N[C@H](C(=O)N[C@H](C(=O)N[C@@H](CCCN=C(N)N)C(=O)N[C@@H](CCC(N)=O)C(=O)N[C@@H](CCCN=C(N)N)C(=O)N[C@@H](Cc1ccc(O)cc1)C(N)=O)[C@@H](C)O)C(C)C` (H-[X4]([Leu-Ser-Ala-Ac])YLNLVTRQRY-NH2), the figures for the IC50 in assay [1], in assay [2] and in assay [3] were > 1000 nM, 41 nM and 4.22 nM, respectively.
With `CC(=O)N[C@@H](C)C(=O)N[C@@H](CO)C(=O)N[C@@H](CC(C)C)C(=O)N[C@@H](CCCN=C(N)N)C(=O)N[C@@H](Cc1c[nH]cn1)C(=O)N[C@H](CN[C@@H](CC(C)C)C(=O)N[C@@H](CC(N)=O)C(=O)N[C@@H](CC(C)C)C(=O)N[C@H](C(=O)N[C@H](C(=O)N[C@@H](CCCN=C(N)N)C(=O)N[C@@H](CCC(N)=O)C(=O)N[C@@H](CCCN=C(N)N)C(=O)N[C@@H](Cc1ccc(O)cc1)C(N)=O)[C@@H](C)O)C(C)C)Cc1ccc(O)cc1`, the IC50 in assay [1] is 1270 nM; in assay [2], 864 nM; in assay [3], > 100 nM.
For `CC(=O)N[C@@H](C)C(=O)N[C@@H](CO)C(=O)N[C@@H](CC(C)C)C(=O)N[C@@H](CCCN=C(N)N)C(=O)N[C@@H](Cc1c[nH]cn1)C(=O)N[C@@H](Cc1ccc(O)cc1)C(=O)N[C@@H](CC(C)C)C(=O)N[C@@H](CC(N)=O)C(=O)N[C@@H](Cc1c[nH]c2ccccc12)C(=O)N[C@H](C(=O)N[C@H](C(=O)N[C@@H](CCCN=C(N)N)C(=O)N[C@@H](CCC(N)=O)C(=O)N[C@@H](CCCN=C(N)N)CN[C@@H](Cc1ccc(O)cc1)C(N)=O)[C@@H](C)O)C(C)C`, the ED50 in the assay on Rattus norvegicus was determined as 0.00019 µmol/kg.
As to `CCCC[C@H](NC(=O)[C@H](CO)NC(=O)[C@H](C)NC(C)=O)C(=O)N[C@@H](CCCN=C(N)N)C(=O)N[C@@H](Cc1c[nH]cn1)C(=O)N[C@@H](Cc1ccc(O)cc1)C(=O)N[C@@H](CCCC)C(=O)N[C@@H](CC(N)=O)C(=O)N[C@@H](Cc1c[nH]c2ccccc12)C(=O)N[C@@H](CCC)C(=O)N[C@H](C(=O)N[C@@H](CCCN=C(N)N)C(=O)N[C@@H](CCC(N)=O)C(=O)N[C@@H](CCCN=C(N)N)CN[C@@H](Cc1ccc(O)cc1)C(N)=O)[C@@H](C)O`, the IC50 in assay [1] stood at 1570 nM; in assay [2], 1.75 nM; in assay [3], 0.31 nM. Further, in the assay with Rattus norvegicus, the ED50 was determined as 5.9e-05 µmol/kg.
For Ac-YSLRHFLNLVTRQRY-NH2, the IC50 in assay [1] is 48.9 nM; in assay [2] it was 2.68 nM; in assay [3] it was 3.4 nM.
The like results for `CC(=O)N[C@@H](C)C(=O)N[C@@H](CO)C(=O)N[C@@H](CC(C)C)C(=O)N[C@@H](CCCN=C(N)N)C(=O)N[C@@H](Cc1c[nH]cn1)C(=O)N[C@@H](Cc1ccc(O)cc1)C(=O)N[C@@H](CC(C)C)C(=O)N[C@@H](CC(N)=O)C(=O)N[C@H](Cc1c[nH]c2ccccc12)C(=O)N[C@H](C(=O)N[C@H](C(=O)N[C@@H](CCCN=C(N)N)C(=O)N[C@@H](CCC(N)=O)C(=O)N[C@@H](CCCN=C(N)N)C(=O)N[C@@H](Cc1ccc(O)cc1)C(N)=O)[C@@H](C)O)C(C)C` were, in that order, 47.9 nM, 56.5 nM and > 100 nM.
The like results for Ac-ASLRHFLNLVTRQRF-NH2 were, in that order, > 10000 nM, 1.16 nM and 14.1 nM.
The like results for `CC(=O)N[C@@H](C)C(=O)N[C@@H](CO)C(=O)N[C@@H](CC(C)C)C(=O)N[C@@H](CCCNC(=N)N)C(=O)N[C@@H](Cc1cnc[nH]1)C(=O)N[C@H](C(=O)N[C@@H](CC(C)C)C(=O)N[C@@H](CC(N)=O)C(=O)N[C@@H](CC(C)C)C(=O)N[C@H](C(=O)N[C@H](C(=O)N[C@@H](CCCNC(=N)N)C(=O)N[C@@H](CCC(N)=O)C(=O)N[C@@H](CCCNC(=N)N)C(=O)N[C@@H](Cc1ccc(O)cc1)C(N)=O)[C@@H](C)O)C(C)C)C(c1ccccc1)c1ccccc1` (Ac-ASLRH[Dip]LNLVTRQRY-NH2) were, in that order, 447 nM, 10 nM and 16.5 nM.
In the case of `CC(=O)N[C@@H](C)C(=O)N[C@@H](CO)C(=O)N[C@@H](CC(C)C)C(=O)N[C@@H](CCCNC(=N)N)C(=O)N[C@@H](Cc1cnc[nH]1)C(=O)N[C@@H](Cc1ccc(O)cc1)C(=O)N[C@@H](CC(C)C)C(=O)N[C@@H](CC(N)=O)C(=O)N[C@@H](Cc1cccc2ccccc12)C(=O)N[C@H](C(=O)N[C@H](C(=O)N[C@@H](CCCNC(=N)N)C(=O)N[C@@H](CCC(N)=O)C(=O)N[C@@H](CCCNC(=N)N)C(=O)N[C@@H](Cc1ccc(O)cc1)C(N)=O)[C@@H](C)O)C(C)C` (Ac-ASLRHYLN[1Nal]VTRQRY-NH2), the half-maximal inhibitory concentration (IC50) came to 159 nM in assay [1], 1.09 nM in assay [2] and 3.54 nM in assay [3].
The like results for `CC(=O)N[C@@H](C)C(=O)N[C@@H](CO)C(=O)N[C@@H](CSSC[C@H](NC(=O)[C@H](CO)NC(=O)[C@H](C)NC(C)=O)C(=O)N[C@@H](CCCNC(=N)N)C(=O)N[C@@H](Cc1cnc[nH]1)C(=O)N[C@@H](Cc1ccc(O)cc1)C(=O)N[C@@H](CC(C)C)C(=O)N[C@@H](CC(N)=O)C(=O)N[C@@H](CC(C)C)C(=O)N[C@H](C(=O)N[C@H](C(=O)N[C@@H](CCCNC(=N)N)C(=O)N[C@@H](CCC(N)=O)C(=O)N[C@@H](CCCNC(=N)N)C(=O)N[C@@H](Cc1ccc(O)cc1)C(N)=O)[C@@H](C)O)C(C)C)C(=O)N[C@@H](CCCNC(=N)N)C(=O)N[C@@H](Cc1cnc[nH]1)C(=O)N[C@@H](Cc1ccc(O)cc1)C(=O)N[C@@H](CC(C)C)C(=O)N[C@@H](CC(N)=O)C(=O)N[C@@H](CC(C)C)C(=O)N[C@H](C(=O)N[C@H](C(=O)N[C@@H](CCCNC(=N)N)C(=O)N[C@@H](CCC(N)=O)C(=O)N[C@@H](CCCNC(=N)N)C(=O)N[C@@H](Cc1ccc(O)cc1)C(N)=O)[C@@H](C)O)C(C)C` (I: Ac-ASCRHYLNLVTRQRY-NH2 / II: Ac-ASCRHYLNLVTRQRY-NH2; disulfide I:3-II:3) [listing 2 of 2 here] were, in that order, 110 nM, 0.39 nM and 0.63 nM.
The like results for `CC(=O)N[C@@H](C)C(=O)N[C@@H](CO)C(=O)N[C@@H](CC(C)C)C(=O)N[C@@H](CCCN=C(N)N)C(=O)N[C@@H](Cc1c[nH]cn1)C(=O)N[C@@H](Cc1ccc(O)cc1)C(=O)N[C@@H](CC(C)C)C(=O)N[C@@H](CC(N)=O)C(=O)N[C@H](CN[C@H](C(=O)N[C@H](C(=O)N[C@@H](CCCN=C(N)N)C(=O)N[C@@H](CCC(N)=O)C(=O)N[C@@H](CCCN=C(N)N)C(=O)N[C@@H](Cc1ccc(O)cc1)C(N)=O)[C@@H](C)O)C(C)C)CC(C)C` were, in that order, 769 nM, > 3000 nM and > 100 nM.

The values above are taken from ChEMBL document CHEMBL1133640, “Structure-activity studies including a Psi(CH(2)-NH) scan of peptide YY (PYY) active site, PYY(22-36), for interaction with rat intestinal PYY receptors: development of analogues with potent in vivo activity in the intestine” (J Med Chem, 2000).
